From PubChem BioAssay
Hits are enriched below; roughly 2.2% of the tested compounds scored in any of these assays.
F508del corr: CFTR F508del correction in bronchial cells; CFBE cells, YFP halide quenching; stimulated with forskolin plus potentiator P3; % fluorescence drop versus neutral controls; activity (quench increase), % at 7.58 µM; 350,000 compounds, 0.36% hits; AID 720511;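 active = mean added fluorescence quench of at least 8% versus neutral control, with both replicates also reaching 8%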;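 also: cells transiently co-express mutant CFTR-F508del with the halide-sensitive YFP; corrector assay measuring rescue of mutant channel to the surface after 24 h compound exposure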
dFosB activator: mouse delta FosB homodimer activation | P13346 | purified delta FosB, TAMRA-CDK5 oligo fluorescence polarization; percent of positive-control signal above neutral wells | activation, % at 25 µM | 340,000 compounds, 0.99% hits | AID 493131;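 active = mean activation above about 17%, with every replicate also reaching it, limit read from the data, passing the limit was not always enough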
Target sequence (P13346 whole entry, looked up): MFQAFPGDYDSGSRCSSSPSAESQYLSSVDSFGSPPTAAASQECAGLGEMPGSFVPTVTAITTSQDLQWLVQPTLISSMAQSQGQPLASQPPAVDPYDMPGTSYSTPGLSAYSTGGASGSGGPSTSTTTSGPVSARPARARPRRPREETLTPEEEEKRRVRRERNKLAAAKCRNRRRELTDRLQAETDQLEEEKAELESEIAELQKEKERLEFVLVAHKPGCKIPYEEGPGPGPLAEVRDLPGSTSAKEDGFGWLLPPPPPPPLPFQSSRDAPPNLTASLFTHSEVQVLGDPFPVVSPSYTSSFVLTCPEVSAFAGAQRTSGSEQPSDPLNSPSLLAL
FGF22 binding: shifts melting point of recombinant human FGF22; recombinant FGF22 thermal shift, SYPRO orange fluorescence; percent of sucrose octasulfate shift, DMSO zero; activity (Tm shift, normalised), % at 9.99 µM; 340,000 compounds, 1.5% hits; AID 651658;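 active = mean Tm shift, scaled 0 neutral to 100 positive control, at about 1.3% or above, every replicate too, limit read from the data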
S100A4 MyoIIA: inhibitors of human S100A4 binding to myosin IIA peptide. S100A4/TAMRA-MyoIIA peptide fluorescence polarization. inhibition, % at 10.7 µM. 360,000 compounds, 0.14% hits. AID 652163;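 active = mean inhibition of at least 70% across replicates, with every replicate also reaching that level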
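Material: S100A4 monomer (human). Medium: Calcium-containing HEPES buffer, pH 7.2. Probe or stimulus: labelled myosin peptide probe, 5 nM. Compound dosing: one concentration per compound. Timing: polarization read 5 min after assay mix addition, stable 5–60 min. Benchmarks: DMSO as neutral control, TFP as positive control.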
* = called active by the depositor; / = no result shown.

SMILES	F508del corr	dFosB activator	FGF22 binding	S100A4 MyoIIA
CCc1ccc(Nc2ccc(C(=O)O)cc2[N+](=O)[O-])cc1	1	1	0	-14
Cc1noc(C)c1NC(=O)Nc1ccc2c(c1)C(=O)N([C@H](C)CO)C[C@H](C)[C@H](CN(C)C(=O)Nc1ccc3c(c1)OCO3)OCCCC[C@H](C)O2	0	/	0	-2
Nc1nc2ccccc2[nH]1	2	4	0	1
C[C@@H]1CN([C@H](C)CO)C(=O)Cc2cc(NC(=O)CCCN(C)C)ccc2O[C@@H]1CN(C)CC1CCCCC1	-2	/	0	5
Cc1ccc(S(=O)(=O)N[C@H]2CC[C@@H](CCNC(=O)c3ccc4c(c3)OCO4)O[C@H]2CO)cc1	-3	/	0	-7
CC(=O)C1=C(O)C(=O)N(c2ccc(S(=O)(=O)Nc3nccs3)cc2)C1c1ccc([N+](=O)[O-])cc1 (configuration not stated)	0	-7	0	-3
Cc1c(CN2CCCC(CO)(Cc3cccc(Cl)c3)C2)cnn1C (configuration not stated)	4	-7	43*	-9
CC1CCN(Cc2c(C(=O)N/N=C/c3cc(Cl)ccc3O)nnn2-c2nonc2N)CC1	2	162*	0	-1
COc1cc2c(cc1OC)C(C)N(C(=O)Nc1cc(C)cc(C)c1)CC2 (configuration not stated)	13*	-14	0	-3
CO[C@H](CN(C)S(=O)(=O)c1ccc(C)cc1)[C@H](C)CN([C@H](C)CO)S(=O)(=O)c1cccc(Cl)c1	3	/	0	4
O=C(/C=C/c1ccco1)Nc1ccc(N2CCCC2)cc1	2	41*	0	-3
CCNC(=O)Nc1ccc2c(c1)C(=O)N(C)[C@@H]1CC[C@H](CC(=O)NCc3ccc(F)cc3)O[C@@H]1CO2	1	/	0	-15
O=C(c1cccnc1)N1C[C@H]2[C@@H](c3ccccc31)[C@H](CO)N2C(=O)Nc1ccccc1Cl	-3	/	0	9
COc1ccccc1Nc1c2ccccc2nc2ccccc12	-1	37*	0	-2
COc1ccc(NC(=O)Nc2ccc3c(c2)C(=O)N([C@H](C)CO)C[C@@H](C)[C@@H](CN(C)C(=O)NC2CCCCC2)OCCCC[C@@H](C)O3)cc1	-1	/	0	-8
CCOc1ccc(NC(C)=O)cc1[N+](=O)[O-]	0	1	43*	-5
COc1ccc(S(=O)(=O)N(C)C[C@@H]2OCCCC[C@@H](C)Oc3ccc(NC(=O)Nc4cccc5ccccc45)cc3C(=O)N([C@@H](C)CO)C[C@H]2C)cc1	2	/	1.3*	-6
COc1ccc2c3c([nH]c2c1)[C@@H](CO)N(C(=O)Cc1ccccc1)CC31CN(C(=O)Cc2ccccc2)C1	-1	/	0	2
C=CCN1c2ccccc2[C@]23C[C@@H](C(=O)OC)N(C(=O)c4ccc(Br)cc4)C2=NC(C(=O)OC)=C(C(=O)OC)[C@H]13	0	-5	0	0
C[C@H](CO)N1C[C@H](C)[C@@H](CN(C)C(=O)Nc2cccc3ccccc23)Oc2c(cccc2N(C)C)C1=O	-4	/	-1	-9
COC(=O)c1cccc(Nc2ccc([N+](=O)[O-])cn2)c1	-2	0	1	2
Cc1ccc(O)c(N=Cc2cc(Cc3ccccc3)cc([N+](=O)[O-])c2O)c1	-2	-16	43*	-22
Cc1ccc(S(=O)(=O)N2[C@@H](c3ccc(F)cc3)C(C(=O)O)=CC[C@H]2c2cccc(Cl)c2)cc1	1	1	0	-5
C/C(=N\OCc1ccc(C#N)cc1)c1ccccc1	4	-7	44*	-3
C/C(=N\NC(=O)c1cc(-c2cccs2)nc2ccccc12)c1ccccn1	12*	-15	0	-14
CN(C)CC(=O)Nc1ccc2c(c1)[C@H]1C[C@@H](CC(=O)N3CCc4ccccc4C3)O[C@H](CO)[C@H]1O2	1	/	0	-5
C[C@H]1CN([C@@H](C)CO)S(=O)(=O)c2ccc(C#CC3CCCCC3)cc2O[C@H]1CN(C)Cc1cccnc1	9.9*	/	0	-14
CC(=O)c1cn(CC(=O)Nc2cccc(C)c2C)c2ccccc12	2	-7	42	-1
Cc1ccc(C)c(NC(=O)CSc2nc3c(c(=O)n2C)SC(C)C3)c1 (configuration not stated)	8.7*	-3	0	7
